# Data: ChEMBL document CHEMBL1153046, “Synthesis and antitumor activity of substituted triazolo[4,3-a]pyrimidin-6-sulfonamide with an incorporated thiazolidinone moiety” (2009)
# Assays:
# Type in all cases: functional
# [1] = test system: HT-29; test: Growth inhibition of human HT-29 cells after 48 hrs by sulforhodamine B assay; settings: HT-29, 48 h
# In short: (§1)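 NCI 60-cell-line panel. Cells are grown in RPMI1640 with 5% fetal calf serum and 2 mM L-glutamine, seeded at a density set by growth characteristics, and preincubated 24 h. Compound is tested at a minimum of five concentrations at 10-fold dilution, with 48 h continuous exposure. Viability is read by sulforhodamine B protein assay. GI50, TGI and LC50 come from dose-response curves.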
# [2] = test system: NCI-H460; test: Growth inhibition of human NCI-H460 cells after 48 hrs by sulforhodamine B assay; settings: NCI-H460, 48 h; in short: as §1
# [3] = test system: K562; test: Growth inhibition of human K562 cells after 48 hrs by sulforhodamine B assay; settings: K562, 48 h; in short: as §1
# [4] = test system: HCC 2998; test: Growth inhibition of human HCC2998 cells after 48 hrs by sulforhodamine B assay; settings: HCC 2998, 48 h; in short: as §1
# [5] = test system: MDA-MB-231; test: Growth inhibition of human MDA-MB-231 cells after 48 hrs by sulforhodamine B assay; settings: MDA-MB-231, 48 h; in short: as §1
# [6] = test system: DU-145; test: Growth inhibition of human DU145 cells after 48 hrs by sulforhodamine B assay; settings: DU-145, 48 h; in short: as §1
# [7] = test system: EKVX; test: Growth inhibition of human EKVX cells after 48 hrs by sulforhodamine B assay; in short: as §1
# [8] = test system: COLO 205; test: Growth inhibition of human COLO205 cells after 48 hrs by sulforhodamine B assay; settings: COLO 205, 48 h; in short: as §1
# [9] = test system: KM12; test: Growth inhibition of human KM12 cells after 48 hrs by sulforhodamine B assay; settings: KM12, 48 h; in short: as §1
# [10] = test system: NCI-H226; test: Growth inhibition of human NCI-H226 cells after 48 hrs by sulforhodamine B assay; settings: NCI-H226, 48 h; in short: as §1
# [11] = test system: SNB-19; test: Growth inhibition of human SNB19 cells after 48 hrs by sulforhodamine B assay; settings: SNB-19, 48 h
# In short: (§2)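 NCI 60-cell-line panel (nine cancer types), with cells grown in RPMI1640 plus 5% fetal calf serum and 2 mM L-glutamine. Cells are seeded at a density that depends on the line and preincubated 24 h. Compounds are then applied at a minimum of five 10-fold dilutions over a 5-log range with 48 h continuous exposure. Viability is read by SRB protein assay, and GI50 is derived from dose-response curves in units of 10^-5 M.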
# [12] = test system: SF-295; test: Growth inhibition of human SF295 cells after 48 hrs by sulforhodamine B assay; settings: SF-295, 48 h; in short: as §1
# [13] = test system: NCI-H322M; test: Growth inhibition of human NCI-H322M cells after 48 hrs by sulforhodamine B assay; in short: as §1
# [14] = test system: U-251; test: Growth inhibition of human U251 cells after 48 hrs by sulforhodamine B assay; settings: U-251, 48 h; in short: as §2
# [15] = test system: A498; test: Growth inhibition of human A498 cells after 48 hrs by sulforhodamine B assay; settings: A498, 48 h; in short: as §1
# [16] = test system: MDA-MB-435; test: Growth inhibition of human MDA-MB-435 cells after 48 hrs by sulforhodamine B assay; settings: MDA-MB-435, 48 h; in short: as §1
# [17] = test system: HCT-116; test: Growth inhibition of human HCT116 cells after 48 hrs by sulforhodamine B assay; settings: HCT-116, 48 h; in short: as §1
# [18] = test system: RXF 393; test: Growth inhibition of human RXF393 cells after 48 hrs by sulforhodamine B assay; settings: RXF 393, 48 h; in short: as §1
# [19] = Growth inhibition of human Hs 578T cells after 48 hrs by sulforhodamine B assay; in short: as §1
# [20] = test system: SF-539; test: Growth inhibition of human SF539 cells after 48 hrs by sulforhodamine B assay; settings: SF-539, 48 h; in short: as §1
# [21] = Growth inhibition of human […] cells after 48 hrs by sulforhodamine B assay; in short: as §1
# [22] = test system: MOLT-4; test: Growth inhibition of human MOLT4 cells after 48 hrs by sulforhodamine B assay; settings: MOLT-4, 48 h; in short: as §1
# [23] = test system: A549; test: Growth inhibition of human A549 cells after 48 hrs by sulforhodamine B assay; settings: A549, 48 h; in short: as §1
# [24] = test system: OVCAR-8; test: Growth inhibition of human OVCAR8 cells after 48 hrs by sulforhodamine B assay; settings: OVCAR-8, 48 h; in short: as §1
# [25] = test system: CCRF-CEM; test: Growth inhibition of human CCRF-CEM cells after 48 hrs by sulforhodamine B assay; in short: as §1
# [26] = test system: SK-MEL-2; test: Growth inhibition of human SK-MEL-2 cells after 48 hrs by sulforhodamine B assay; settings: SK-MEL-2, 48 h; in short: as §1
# [27] = test system: IGROV-1; test: Growth inhibition of human IGROV1 cells after 48 hrs by sulforhodamine B assay; settings: IGROV-1, 48 h; in short: as §1
# [28] = test system: UACC-257; test: Growth inhibition of human UACC257 cells after 48 hrs by sulforhodamine B assay; settings: UACC-257, 48 h; in short: as §2
# [29] = test system: MCF7; test: Growth inhibition of human MCF7 cells after 48 hrs by sulforhodamine B assay; settings: MCF7, 48 h; in short: as §1
# [30] = read-out: LC50 (the source's name)
structure (smiles),measurement,setting,value
COc1ccc(/C=N/c2nc3[nH]nc(C)n3c(=O)c2S(=O)(=O)NN2C(=O)C(CN3CCOCC3)SC2c2cccs2)cc1 (stereo not drawn),GI50,[1],19.4 µM
same,GI50,[2],5.32 µM
same,TGI,[2],> 100 µM
same,GI50,[3],2.34 µM
same,LC50,[3],> 100 µM
same,TGI,[3],11.3 µM
same,GI50,[4],3.96 µM
same,LC50,[4],64.8 µM
same,TGI,[4],31.3 µM
same,GI50,[5],11.7 µM
same,LC50 (50% lethal concentration),[5],> 100 µM
same,TGI,[5],56.1 µM
same,GI50,[6],16 µM
same,LC50 (concentration giving 50% net cell kill),[6],> 100 µM
same,TGI,[6],> 100 µM
same,GI50,[7],54.1 µM
same,TGI,[7],> 100 µM
same,GI50,[8],14.9 µM
same,TGI,[8],12.8 µM
same,GI50,[9],4.06 µM
same,GI50,[10],24.5 µM
same,LC50 (concentration killing 50% of cells),[10],> 100 µM
same,TGI,[10],> 100 µM
same,GI50,[11],34.5 µM
same,TGI,[11],> 100 µM
same,GI50,[12],4.69 µM
same,LC50 (concentration killing 50% of cells),[12],> 100 µM
same,TGI,[12],> 100 µM
same,GI50,[13],56.9 µM
same,TGI,[13],> 100 µM
same,GI50,[14],15.6 µM
same,LC50,[14],> 100 µM
same,TGI,[14],> 100 µM
same,GI50,[15],2.67 µM
same,LC50 (concentration giving 50% net cell kill),[15],> 100 µM
same,TGI,[15],15.5 µM
same,GI50,[16],3.26 µM
same,TGI,[16],36 µM
same,GI50,[17],4.72 µM
same,LC50 (concentration killing 50% of cells),[17],> 100 µM
same,TGI,[17],57.4 µM
same,GI50,[18],16.6 µM
same,TGI,[18],94.2 µM
same,CC50,[18]; [30],> 100 µM
same,GI50,[19],13.3 µM
same,LC50 (concentration killing 50% of cells),[19],> 100 µM
same,TGI,[19],82.1 µM
same,GI50,[20],7.24 µM
same,LC50,[20],> 100 µM
same,TGI,[20],30.4 µM
same,GI50,[21],3.86 µM
same,TGI,[21],26.2 µM
same,CC50,[21]; [30],> 100 µM
same,GI50,[22],4.08 µM
same,TGI,[22],40.6 µM
same,CC50,[22]; [30],> 100 µM
same,GI50,[23],19.1 µM
same,TGI,[23],> 100 µM
same,GI50,[24],60.6 µM
same,TGI,[24],> 100 µM
same,GI50,[25],6.27 µM
same,TGI,[25],> 100 µM
same,GI50,[26],8.3 µM
same,LC50 (concentration killing 50% of cells),[26],> 100 µM
same,TGI,[26],81.9 µM
same,GI50,[27],3.95 µM
same,LC50,[27],> 100 µM
same,TGI,[27],34.8 µM
same,GI50,[28],6.77 µM
same,LC50,[28],> 100 µM
same,TGI,[28],> 100 µM
same,GI50,[29],3.18 µM
same,TGI,[29],> 100 µM
